Source: ChEMBL document CHEMBL3046625, “Herbicidal and Fungicidal Activities of Lactones in Kava (Piper methysticum)” (2006)

Key:
Assay type in all cases: functional
Echinochloa crus-galli [1] = experiment: Herbicidal activity against Echinochloa crus-galli (barnyard grass) assessed as inhibition of germination at 1 ppm relative to untreated control
Method in brief: (§1)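 Pure reference kava lactones diluted to 1 and 10 ppm. Seeds were sterilized in 1% sodium hypochlorite for 30 min and rinsed in distilled water; germination >80%. Five replicates were incubated at 25 °C, 4000 lx, 8/16 h day/night, 75% humidity. Distilled-water controls. After 7 days, germinated seeds were counted and shoot and root lengths measured.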

Lactuca sativa [2] = experiment: Herbicidal activity against Lactuca sativa cv. Great Lakes 366 (lettuce) assessed as inhibition of root length at 10 ppm relative to untreated control; method in brief: as §1
Echinochloa crus-galli [3] = experiment: Herbicidal activity against Echinochloa crus-galli (barnyard grass) assessed as inhibition of root length at 1 ppm relative to untreated control; method in brief: as §1
[4] = system: Colletotrichum gloeosporioides; experiment: Antifungal activity against Colletotrichum gloeosporioides assessed as growth inhibition at 50 ppm after 4 days relative to untreated control; conditions: 96 h, read-out: GI
Method in brief: (§2)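 Fungal cultures kept on potato dextrose agar (PDA) and subcultured on fresh medium for 3 days before testing. PDA plates held kava lactones dissolved in water at 10 or 50 ppm. Plates were inoculated with plugs from the actively growing fungal margin and incubated at 25 °C for 4 days. Distilled-water controls. Completely randomized design, at least three replicates, ANOVA.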

Fusarium oxysporum [5] = experiment: Antifungal activity against Fusarium oxysporum assessed as growth inhibition at 10 ppm after 4 days relative to untreated control; conditions: 96 h, read-out: GI; method in brief: as §2
Echinochloa crus-galli [6] = experiment: Herbicidal activity against Echinochloa crus-galli (barnyard grass) assessed as inhibition of shoot length at 1 ppm relative to untreated control; method in brief: as §1
Echinochloa crus-galli [7] = experiment: Herbicidal activity against Echinochloa crus-galli (barnyard grass) assessed as inhibition of shoot length at 10 ppm relative to untreated control; method in brief: as §1
Fusarium solani [8] = experiment: Antifungal activity against Fusarium solani assessed as growth inhibition at 50 ppm after 4 days relative to untreated control; conditions: 96 h, read-out: GI; method in brief: as §2
Lactuca sativa [9] = experiment: Herbicidal activity against Lactuca sativa cv. Great Lakes 366 (lettuce) assessed as inhibition of germination at 1 ppm relative to untreated control; method in brief: as §1
Fusarium oxysporum [10] = experiment: Antifungal activity against Fusarium oxysporum assessed as growth inhibition at 50 ppm after 4 days relative to untreated control; conditions: 96 h, read-out: GI; method in brief: as §2
Trichoderma viride [11] = experiment: Antifungal activity against Hypocrea rufa assessed as growth inhibition at 10 ppm after 4 days relative to untreated control; conditions: 96 h, read-out: GI; method in brief: as §2
Lactuca sativa [12] = experiment: Herbicidal activity against Lactuca sativa cv. Great Lakes 366 (lettuce) assessed as inhibition of shoot length at 1 ppm relative to untreated control; method in brief: as §1
Lactuca sativa [13] = experiment: Herbicidal activity against Lactuca sativa cv. Great Lakes 366 (lettuce) assessed as inhibition of root length at 1 ppm relative to untreated control; method in brief: as §1
Trichoderma viride [14] = experiment: Antifungal activity against Hypocrea rufa assessed as growth inhibition at 50 ppm after 4 days relative to untreated control; conditions: 96 h, read-out: GI; method in brief: as §2
Fusarium solani [15] = experiment: Antifungal activity against Fusarium solani assessed as growth inhibition at 10 ppm after 4 days relative to untreated control; conditions: 96 h, read-out: GI; method in brief: as §2
Echinochloa crus-galli [16] = experiment: Herbicidal activity against Echinochloa crus-galli (barnyard grass) assessed as inhibition of root length at 10 ppm relative to untreated control; method in brief: as §1
Lactuca sativa [17] = experiment: Herbicidal activity against Lactuca sativa cv. Great Lakes 366 (lettuce) assessed as inhibition of germination at 10 ppm relative to untreated control; method in brief: as §1
Echinochloa crus-galli [18] = experiment: Herbicidal activity against Echinochloa crus-galli (barnyard grass) assessed as inhibition of germination at 10 ppm relative to untreated control; method in brief: as §1
Lactuca sativa [19] = experiment: Herbicidal activity against Lactuca sativa cv. Great Lakes 366 (lettuce) assessed as inhibition of shoot length at 10 ppm relative to untreated control; method in brief: as §1
[20] = system: Colletotrichum gloeosporioides; experiment: Antifungal activity against Colletotrichum gloeosporioides assessed as growth inhibition at 10 ppm after 4 days relative to untreated control; conditions: 96 h, read-out: GI; method in brief: as §2

Row | SMILES | inhibition at 1 ppm (Echinochloa crus-galli [1]) [%] | inhibition at 10 ppm (Lactuca sativa [2]) [%] | inhibition at 1 ppm (Echinochloa crus-galli [3]) [%] | inhibition of growth at 50 ppm [4] [%] | inhibition of growth at 10 ppm (Fusarium oxysporum [5]) [%] | inhibition at 1 ppm (Echinochloa crus-galli [6]) [%] | inhibition at 10 ppm (Echinochloa crus-galli [7]) [%] | inhibition of growth at 50 ppm (Fusarium solani [8]) [%] | inhibition at 1 ppm (Lactuca sativa [9]) [%] | inhibition of growth at 50 ppm (Fusarium oxysporum [10]) [%] | inhibition of growth at 10 ppm (Trichoderma viride [11]) [%] | inhibition at 1 ppm (Lactuca sativa [12]) [%] | inhibition at 1 ppm (Lactuca sativa [13]) [%] | inhibition of growth at 50 ppm (Trichoderma viride [14]) [%] | inhibition of growth at 10 ppm (Fusarium solani [15]) [%] | inhibition at 10 ppm (Echinochloa crus-galli [16]) [%] | inhibition at 10 ppm (Lactuca sativa [17]) [%] | inhibition at 10 ppm (Echinochloa crus-galli [18]) [%] | inhibition at 10 ppm (Lactuca sativa [19]) [%] | inhibition of growth at 10 ppm [20] [%]
1 | COc1cc(/C=C/c2ccccc2)oc(=O)c1 [DESMETHOXYYANGONIN] | 43.3 | 63.3 | 46.4 | 22.2 | 11.6 | 31.7 | 59.9 | 33.9 | 48.1 | 24.6 | 0 | 74.9 | 50.3 | 0 | 27.4 | 51.3 | 59.2 | 60 | 82.4 | 0
2 | COC1=CC(=O)O[C@@H](CCc2ccccc2)C1 [DIHYDROKAWAIN] | 46.7 | 15.6 | 53.1 | 33.3 | 10.1 | 56.6 | 61.2 | 38.7 |  | 21.7 | 0 |  |  | 16.2 | 0 | 58.9 | 25.9 | 50 | 74.3 | 0
3 | COC1=CC(=O)O[C@@H](CCc2ccc3c(c2)OCO3)C1 [DIHYDROMETHYSTICIN] | 50 | 74.8 | 32.1 | 27.8 | 18.8 | 48.6 | 55.6 | 48.4 |  | 31.9 | 0 |  |  | 0 | 40.3 | 48.2 | 89.9 | 56.7 | 76.5 | 0
4 | COC1=CC(=O)O[C@@H](/C=C/c2ccccc2)C1 [KAVAIN] | 46.7 | 62.6 | 39.7 | 0 | 0 |  | 47.6 | 29 | 51.9 | 17.4 | 0 | 75.9 | 59.9 | 0 | 29 | 46.9 | 59.2 | 46.7 | 86.1 | 0
5 | COC1=CC(=O)O[C@@H](/C=C/c2ccc3c(c2)OCO3)C1 [METHYSTICIN] | 50 | 53.1 | 75.4 | 0 | 11.6 | 55 | 56 | 33.9 | 48.1 | 36.2 | 0 | 71.1 | 61.2 | 0 | 37.1 | 83.9 | 55.6 | 60 | 73.3 | 0
6 | COc1ccc(/C=C/c2cc(OC)cc(=O)o2)cc1 [YANGONIN] | 56.7 | 68 | 42.9 | 0 |  | 53.1 | 58.2 | 41.9 | 44.4 | 39.1 |  | 63.1 | 36.1 | 0 |  | 43.8 | 59.2 | 56.7 | 78.6 | 
